# Scp-1 inhibitor – blocks human Scp-1 phosphatase activity; Q9GZU7; 340,000 compounds, 0.88% hits; Recombinant Scp1, phosphopeptide, malachite green phosphate absorbance; inhibition, % at 20 µM;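 active = inhibition above about 50% at 20 µM, limit read from the data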;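 note: plate controls were DMSO wells with enzyme for no effect and wells lacking enzyme for full effect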
#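 Test system: SCP-1 catalytic domain; Buffer or medium: Acidic Tris acetate buffer with magnesium and detergent; Also added: Phosphorylated 17-residue peptide substrate; Compound: single 20 µM dose, 1% DMSO; Schedule: enzyme reaction 45 min at room temperature, colour 5 min, stabilisation 30 min; Signal: Phosphate-binding colour reagent, absorbance read at 630 nm.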
# STEP block – STEP (human) phosphatase inhibition | P54829 | recombinant STEP, OMFP fluorogenic substrate, fluorescence | inhibition, % at 20 µM | 360,000 compounds, 0.25% hits | AID 588621;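 active = inhibition at 20 µM, scaled per plate between control wells, above about 37%, limit read from the data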;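 note: 0% = DMSO with enzyme and substrate and 100% = substrate only without enzyme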
# Target sequence (P54829 whole entry, looked up): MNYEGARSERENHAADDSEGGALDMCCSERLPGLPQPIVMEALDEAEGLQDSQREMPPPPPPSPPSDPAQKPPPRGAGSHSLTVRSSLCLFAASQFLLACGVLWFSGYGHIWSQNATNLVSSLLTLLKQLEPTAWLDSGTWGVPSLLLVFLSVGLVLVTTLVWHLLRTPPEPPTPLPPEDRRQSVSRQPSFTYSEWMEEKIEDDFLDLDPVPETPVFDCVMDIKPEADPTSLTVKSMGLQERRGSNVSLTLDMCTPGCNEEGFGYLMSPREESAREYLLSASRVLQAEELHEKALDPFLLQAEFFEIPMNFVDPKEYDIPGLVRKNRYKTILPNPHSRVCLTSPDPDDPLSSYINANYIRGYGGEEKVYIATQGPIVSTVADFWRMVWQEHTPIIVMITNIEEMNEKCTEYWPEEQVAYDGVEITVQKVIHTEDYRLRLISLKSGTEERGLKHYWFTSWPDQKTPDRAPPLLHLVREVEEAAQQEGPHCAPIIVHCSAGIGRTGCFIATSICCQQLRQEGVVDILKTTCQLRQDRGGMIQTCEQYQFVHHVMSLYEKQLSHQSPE
#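 Material: STEP (striatal-enriched tyrosine phosphatase) enzyme, cell-free; Compound dosing: 20 µM single dose in 1% DMSO; Technique: fluorescence read at 480 nm ex / 540 nm em; Times: reaction 20 min, ambient temperature; Medium: 50 mM Bis-Tris pH 6.0 with 2.5 mM DTT and 0.005% Tween 20; Also added: OMFP at 25 µM.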
# SUMO1-SIM PPI – modulators of human SUMO1-mediated protein-protein interactions. P63165. SUMO1 binding to a labelled peptide, TR-FRET, 1 h. inhibition, % at 20 µM. 360,000 compounds, 0.33% hits; in the data active = inhibition above about 37%
# DNMT1 block – DNMT1 (human) enzyme inhibition. DNMT1 molecular beacon, Hinp1I cleavage, fluorescence. inhibition (reported as % activation of signal), % at 10 µM. 360,000 compounds, 0.83% hits; in the data active = inhibition above about 50%
# LMPTP block – blocks human LMPTP phosphatase; inhibition, % at 20 µM; recombinant LMPTP-A, OMFP fluorogenic substrate, fluorescence intensity; 360,000 compounds, 0.22% hits; P24666;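 active = compounds that cut the enzyme signal by at least half of the control window in the single-dose screen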;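 note: plate controls were DMSO wells with enzyme plus substrate for no effect and substrate without enzyme for full effect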
#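 Test system – LMPTP-A phosphatase enzyme · Quantity – 0.625 nM LMPTP-A final · Reagent – OMFP substrate, 400 µM final · Dosing – one test concentration per compound, 20 µM, with 3% DMSO overall · Timing – 50 min enzyme reaction at room temperature, protected from light · Detection – fluorescence intensity · Controls – substrate-only low control, DMSO enzyme-plus-substrate high control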
# * = called active by the depositor; . = no result given; ! = not active in a repeat. Rows were chosen to be rich in hits. Some 1.7% of all compounds tested hit in one or more screens of this group.
SMILES,Scp-1 inhibitor,STEP block,SUMO1-SIM PPI,DNMT1 block,LMPTP block
COC(C(=O)Nc1ccnn1C1CCN(Cc2ccc(CO)o2)CC1)c1ccccc1 (configuration not stated),-2,0,1,1,3
Nc1c(C(=O)NCc2ccco2)sc2nc3c(cc12)C(=O)CCC3,74*,1,6,0,13
O=C(Nc1cccc(NC(=O)c2ccc(-c3ccc(Br)cc3)o2)c1)c1ccco1,-9,1,44*,-14,5
Cc1ccc(Cl)cc1NC1=C/C(=N\S(=O)(=O)c2cccs2)c2ccccc2C1=O,-12,4,-9,57*!,5
CC(=O)Nc1ccc(NC(=O)c2cc(-c3cc(C)c(C)cc3O)n[nH]2)cc1,-6,0,40*,-3,1
C/C(=N\NS(=O)(=O)c1ccc(Cl)c([N+](=O)[O-])c1)c1ccc(C)o1,-2,1,-3,23,55*
COCCN(C(=O)CCC(=O)Nc1ccccn1)C(C(=O)NCCC(C)C)c1ccc(C)cc1 (configuration not stated),-8,-1,-2,-1,-1
N=c1c(C(=O)NCc2ccco2)cc2c(=O)n3ccccc3nc2n1Cc1ccccc1,8,4,2,75*,59*
O=C(O)c1cccc2cccc(-c3c4ccc(=O)c(O)c-4oc4c(O)c(O)ccc34)c12,104*,99*,119*,70*,95*
C=CCn1c(SCC(=O)N(C(C)CC)C2CCS(=O)(=O)C2)nc2ccccc2c1=O (configuration not stated),-2,-3,1,1,-1
CCOC(=O)C1=CN2CCC[C@H]2CC1=O,-6,0,-3,4,-1
Brc1ccc(-c2nnc(-c3ccc4c(c3)OCO4)o2)o1,25,1,-1,10,19
O=C(N/N=C/c1ccc(-c2ccc(S(=O)(=O)Nc3ncccn3)cc2)o1)c1cc2ccccc2cc1O,-18,1,39*,86*,8
Cc1ccc(C)c(NC(=S)N(CCc2ccncc2)C(C)C)c1,-5,-1,-2,11,2
COC(=O)c1c[nH]c2c1-c1cc(C(=O)OCc3ccccc3)n(S(=O)(=O)c3ccc(C)cc3)c1C(=O)C2=O,5,5,-1,96*,60*
Cc1ccccc1OC(=O)c1cccc(S(=O)(=O)N2CCN(C)CC2)c1,-3,-2,-5,1,-3
CCOc1cc(C(=O)NC(C)CCc2ccccc2)cc(OCC)c1OCC (configuration not stated),-4,0,-1,0,2
O=c1[nH]cc(C=NNc2ccccc2)c(=O)[nH]1,.,2,3,-5,0
Cc1ccc2nc(N/N=C\c3ccc([N+](=O)[O-])o3)nc(-c3ccccc3)c2c1,38,5,-33,15,8
COCCCNC(=O)C[C@@H]1C[C@@]2(C(=O)OC)CCCCC=C2N(Cc2ccc(Cl)cc2Cl)C1=O,.,.,5,.,1
C=C1CCC2[C@](C)(CO)[C@H](O)CC[C@@]2(C)[C@@H]1C/C=C1\C(=O)OC[C@H]1O (some centres not stated),-1,-2,5,5,0
Cc1cccc(C)c1NC(=O)C1c2cccc[n+]2CC(=O)N1Cc1ccc2c(c1)OCO2 (configuration not stated),5,2,0,-9,-1
O=C(CNc1ccc2c(c1)OCO2)N/N=C\c1ccccc1Cl,-4,-3,51*,-12,3
CN(C)c1ccc(O)c2c1CC1CC3[C@@H](N(C)C)C(=O)C(C(N)=O)=C(O)[C@]3(O)C(=O)C1=C2O (some centres not stated),47,21,23,90*,35
CC1Cc2cc(/C(O)=C3/C(=O)C(=O)N(CC4CCCO4)C3c3ccco3)ccc2O1 (configuration not stated),19,3,-1,50*,0
SMILES,Scp-1 inhibitor,STEP block,SUMO1-SIM PPI,DNMT1 block,LMPTP block
N#Cc1c(Cl)nc(N/N=C/c2ccccc2)c(Cl)c1Cl,-7,-3,-1,1,-1
CCSC1=N/C(=C\c2ccc3c(c2)OCO3)C(=O)S1,-4,0,-10,3,2
CCN(CC)S(=O)(=O)c1cc(NC(=O)COC(=O)c2c(C)noc2C)ccc1C,1,-1,-1,2,0
O=C(O)/C=C\c1cc2c(cc1[N+](=O)[O-])OCO2,-5,2,-12,4,5
O=c1cc(-c2ccc(O)c(O)c2)oc2cc(O[C@@H]3O[C@H](CO)[C@@H](O)[C@H](O)[C@H]3O)cc(O)c12,-2,2,-16,52*,1
Cc1ccc(CNc2nc3c([nH]2)c(=O)n(C)c(=O)n3C)cc1,0,-8,50*,0,-1

# High-throughput results (PubChem BioAssay)
